# FLuc act counter: FLuc activators, initial screening, artefact control for FLuc-dependent activation tests, biochemical, ATPlite luminescence. activation factor at 10 µM. ATPlite luciferase biochemical, 10 min; 0 = ATP-free wells, 1 = DMSO control. 200,000 tested, under 10 active;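 active means luciferase activation factor, scaled between plate controls, of at least 2 with compound at 10 µM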
# Target sequence (P08659 whole entry, looked up): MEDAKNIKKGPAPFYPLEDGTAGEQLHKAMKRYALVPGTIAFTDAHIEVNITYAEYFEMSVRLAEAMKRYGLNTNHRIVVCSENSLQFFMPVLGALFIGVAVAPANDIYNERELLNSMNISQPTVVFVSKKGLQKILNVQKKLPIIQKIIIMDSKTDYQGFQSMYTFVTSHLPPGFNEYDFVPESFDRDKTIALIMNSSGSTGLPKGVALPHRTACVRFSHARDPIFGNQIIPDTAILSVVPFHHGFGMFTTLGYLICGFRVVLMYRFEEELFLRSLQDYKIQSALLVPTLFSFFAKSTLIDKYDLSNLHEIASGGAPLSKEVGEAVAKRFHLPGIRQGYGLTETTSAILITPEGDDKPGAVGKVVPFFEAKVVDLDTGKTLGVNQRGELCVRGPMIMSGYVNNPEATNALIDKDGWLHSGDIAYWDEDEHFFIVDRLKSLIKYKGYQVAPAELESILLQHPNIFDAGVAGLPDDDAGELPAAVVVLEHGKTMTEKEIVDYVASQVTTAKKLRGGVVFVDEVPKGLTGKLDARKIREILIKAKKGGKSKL
#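 Assay system: Luciferase/luciferin detection reagent, cell-free biochemical luciferase assay / Read-out: luciferase activation / Benchmarks: No-ATP low control, compound-free enzyme-plus-ATP high control / Medium: PBS buffer for ATP / Detection: luminescence measurement of luciferase light output / Schedule: 10 min at ambient temperature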
# STAT1 activator: STAT1 signaling activators, primary screen, cell-based, HTS, luciferase reporter | NIH 3T3 STAT1-luciferase reporter, IFN-gamma, luminescence; 100% = IFN-gamma alone, no compound | activation (% of control), % at 5.5 µM | hit rate 2.6% among 200,000 | AID 932, 2007;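 active means activation above the screen-wide mean activation plus 3 SD, cut at about 130% in these data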;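 further: raw ratio to IFN-gamma control signal so 100% means no change and 0% no light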
# FLuc inhib CS: firefly luciferase enzyme inhibitors, primary screen, artefact control for luciferase-based inhibitor screens, biochemical, luminescence, ATPLite; inhibition, % at 10 µM; AID 1006, 2008; 10 min; hit rate 1.5% among 200,000;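 active means inhibition above about 50% when tested at 10 µM, limit read from the data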
# APP 5'UTR act: activators of APP 5'UTR luciferase reporter, primary screen, SH-SY5Y cells | activation, % at 2 µM | hit rate 1% among 190,000 | SH-SY5Y APP 5'UTR luciferase reporter, luminescence; zero percent = DMSO vehicle wells;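 active means activation above a set limit, based on mean plus 3 SD of controls, cut at about 140% in these data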
# NF-kB expr up: activators of NF-kB expression in neurons, primary screen, cell-based, HTS; human neuronal cells, NF-kB reporter expression; stronger effect = higher value; hit rate 1.6% among 190,000; fold change at 12.5 µM; in the data active means fold change above about 3.3
# Starred values were filed as active, the others as inactive; x = no result given. Most compounds without a hit are left out; they make up all but 4.3% or so of the library.
SMILES,FLuc act counter,STAT1 activator,FLuc inhib CS,APP 5'UTR act,NF-kB expr up
Cc1ccc(C(=O)Nc2cnc3ccccn3c2=O)cc1,0.8,132*,16,39,2.6
O=C1c2ccccc2NC(c2ccccc2Cl)N1N=C1CCCCCC1 (stereo unspecified),0.6,139*,43,44,1.7
O=[N+]([O-])c1ccc2nc(-c3ccc(Cl)cc3)n(OCc3ccccc3)c2c1,0.9,129*,5,x,4.5*
CC(=O)Nc1ccc(-n2nnnc2SCC(=O)NCc2cccs2)cc1,1.1,98,-10,-1,0.95
CN1CCc2c(sc3c2C(=O)NC(c2ccccc2)N3)C1 (stereo unspecified),1,106,1,-3,0.8
COc1ccc(OC)c(/C=C2\SC(=S)N(Cc3cccnc3)C2=O)c1,1,100,0,-13,3.9*
Cc1ccc(Nc2nc(N3CCN(C)CC3)nc(N)c2[N+](=O)[O-])cc1C,1,90,-2,-3,1
Fc1ccc(/C=C/c2nnc(-c3cccs3)o2)cc1,0.7,129*,28,83,4.2*
O=C(CCCc1ccccc1)Nc1cccnc1Cl,1,108,0,19,1.2
CCCCCCN1C=CC(=C/C=C(\C#N)C(=O)OCC)C=C1,1.1,97,-7,6,0.95
COc1ccc(-c2cc3nc[nH]c(=O)c3s2)cc1,0.3,117,72*,29,2.5
CCc1ccc(NC(=O)CN2C(=O)C(=O)N(Cc3ccccc3)C2=O)cc1,1.1,102,-7,18,1
CC(=O)OCC1=C(C(=O)O)N2C(=O)C(NC(=O)CCn3nc(C(F)(F)F)c(Br)c3C3CC3)C2SC1 (stereo unspecified),1.1,109,-7,-4,x
CCCCCn1nnc2c(=O)oc3ccccc3c21,1,106,-4,-5,0.97
NC1=NC(=O)/C(=C\c2cccnc2)S1,1,103,-2,5,1.1
COCCNC(=O)Cn1cc(C(=O)c2ccco2)c2ccccc21,1.1,102,-5,-3,1.1
CCOc1cc(/C=N/N2CCOCC2)ccc1OCc1ccc(C(=O)OC)o1,1,97,-2,-27,1
O=C1c2ccccc2S(=O)(=O)N1CC1CC(c2ccccc2)=NO1 (stereo unspecified),0.8,132*,24,35,2.6
Cc1ccc2nc(SCC(=O)c3cc(C)n(C)c3C)[nH]c2c1,1,101,1,5,3.4*
CC(C)(O)C#Cc1ccc(CN2CCN(Cc3ccsc3)C(CCO)C2)cc1 (stereo unspecified),1.1,96,-8,-8,3.8*
COc1cc(C)c(NC(=O)C(=S)NCCc2ccccc2)cc1C,1,85,-3,12,1.1
Cc1cccc(NC(=O)/C=C/c2cccs2)n1,0.3,149*,65*,170*,5*
CN(C(=O)COC(=O)/C=C/c1cn(-c2ccccc2)nc1-c1ccc2c(c1)OCCO2)C1CCS(=O)(=O)C1 (stereo unspecified),1.1,110,-7,-14,0.47
Cc1ccc(-n2nc(C(=O)O)c3ccccc3c2=O)cc1C,1,55,-1,-5,1
O=C(Nc1nc(-c2ccccn2)cs1)C12CC3CC(CC(O)(C3)C1)C2,0.2,112,83*,107,2.2
SMILES,FLuc act counter,STAT1 activator,FLuc inhib CS,APP 5'UTR act,NF-kB expr up
c1ccc2oc(SCc3nc4ccccc4s3)nc2c1,0.9,139*,12,122,3.1
CCc1ccc(NC(=O)c2cc(-c3ccco3)on2)cc1,0.8,130*,24,-6,2.6
CCOC(=O)c1ccc2ncc(-c3ccccc3)nc2c1,0.3,148*,74*,139*,4.2*
CCOC(=O)c1c(C)oc2c1c(C(c1cccnc1)N1CCCCC1)c(O)c1ccccc12 (stereo unspecified),1.1,101,-7,79,6.6*
Cc1ccc(-c2cc(C(=O)N3CCCC3)no2)cc1,0.2,73,85*,208*,3.8*
C/C(=N\Nc1ncc(Cl)cc1Cl)c1ccc(N2CCOCC2)cc1,0.9,111,8,63,1.5
CC(=O)N1CCc2ccc(S(=O)(=O)N3CCN(C)CC3)cc21,1,104,-1,-11,1
Cc1cc(C(=O)CSc2nc3ccccc3[nH]2)c(C)n1C,0.8,142*,17,149*,4*
Cc1ccc2nc(-c3ccccn3)oc2c1,0.2,116,84*,176*,4.5*
CCOc1ccc2nc(N3CCC(C(=O)Nc4nnc(CC)s4)CC3)sc2c1,1,134*,4,33,1.7
CCN1C(=O)C(CC(=O)Nc2ccc(OC)cc2)N(Cc2ccco2)C1=S (stereo unspecified),1,99,-2,9,1.4
COc1ccccc1NC(=O)Cc1noc(CSc2nnc(C)n2C)n1,1,95,-2,-9,1.1
Cc1ccc2nc(NC(=O)CCn3c(=O)sc4ccccc43)sc2c1,1,95,-2,-7,1.1
CCOC(=O)CCNC(=O)N1CCCC(CNS(=O)(=O)c2cccs2)C1 (stereo unspecified),1,101,-5,-5,1.1
C(=C\c1ccccc1)/C=N/Nc1nc2ccccc2[nH]1,0.4,148*,63*,137*,4.5*
O=C(N/N=C/c1cc2c(cc1Br)OCO2)c1c[nH]c2ccccc12,0.9,143*,14,94,0.91
Nc1c(C(=O)N2CCCC2)sc2nc3c(cc12)CCCCCC3,0.9,147*,11,132,1.8
C=CCn1c(C)cc(C(=O)CSc2nc3ccccc3[nH]2)c1C,0.5,73,55*,122,0.74
Cc1cccnc1NC(=S)Nc1ccc(Cl)c(Cl)c1,1,119,-5,8,2.4
O=C(CSc1nc2ccccc2o1)c1ccccc1,1,115,-1,42,1.4
CC(C)c1ccc(C(=O)N/N=C/c2cccc(Cl)c2Cl)cc1,0.8,106,20,11,1.5
CCOc1ccc(C(=O)Nc2cc(S(=O)(=O)Nc3ccccc3Cl)ccc2N2CCOCC2)cc1,1,90,0,0,0.79
O=C(CCc1ccccc1)Nc1ccccc1F,0.9,144*,8,x,3.5*
Cc1cc(C2=NNC(=Nc3ccccc3)SC2)c(C)n1C,0.4,142*,61*,9,2.1
Cc1cc(N2CCOCC2)n2ncc(-c3ccccc3)c2n1,0.2,71,84*,142*,0.81
SMILES,FLuc act counter,STAT1 activator,FLuc inhib CS,APP 5'UTR act,NF-kB expr up
COc1ccccc1OCCOC(=O)Nc1ccccc1,0.9,98,6,10,1.4
COc1cccc(-c2cc(C(=O)Nn3cnnc3)c3ccccc3n2)c1,0.2,95,82*,-4,1.4
Oc1csc(Cc2nc(-c3ccc4ccccc4c3)cs2)n1,0.9,129*,5,29,1.9
COc1ccc(C(=O)OCC(=O)N2CCCC2=O)c(OC)c1,0.9,139*,11,3,1.1
CCOc1cc(S(=O)(=O)N2CCOCC2)ccc1F,1.1,99,-6,0,1.1
O=C(COC(=O)C1(c2ccc(F)cc2)CCCC1)NC1CC1,1,102,1,-17,0.92

# Screening results: PubChem BioAssay, several laboratories
